Experimental data: paper PMC11310375 (EJNMMI Radiopharmacy and Chemistry, 2024)
Square brackets hold non-standard residues; d marks the D form. Peptide text beside a SMILES is read from it. * marks the point of attachment. AspCH2OCO(5-Me-thien-2-yl) = Cc1ccc(C(=O)OCC(=O)[C@H](CC(=O)O)N*)s1; Phe(F5) = N[C@@H](Cc1c(F)c(F)c(F)c(F)c1F)C(=O)O; X2 = O=C(CCOCCOCCOCCOCCn1cc(CCCF)nn1)*; 3Pal = N[C@@H](Cc1cccnc1)C(=O)O; X1 = O=C(Cn1cc(CCCF)nn1)*; Ahx = NCCCCCC(=O)O

Assays:
COLO205 tumours = assay: Caspase activity in tumour homogenates with fluorogenic substrate; format: in vivo, CD1^−/− nude mice; conditions: 24 h after treatment
In short: (§1)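 Female CD1 nude mice bore subcutaneous hind-leg xenografts: COLO205 at 2×10⁶ cells, HT29 at 10×10⁶. At about 200 mm³, mice received conatumumab or IgG1 isotype, 1.5 mg/kg i.p. Tumours were taken 24 h later and homogenised. Homogenate (20 μg protein) was incubated with 50 μM Ac-DEVD-AMC in caspase buffer, 1 h, 37 °C. AMC (ex 360/em 460) was quantified in pmol against a free-AMC standard; N = 3.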

HT29 tumours = assay: as above; format: in vivo, CD1^−/− nude mice; conditions: 24 h after treatment
In short: as §1

caspase-3 [1] = target: T1, caspase-3 (Homo sapiens, UniProt P42574); assay: Biochemical inhibition assay, kinact/Ki with AMAC substrate; conditions: for kinact/KI: read-out: kinact/Ki C3
T1 sequence (P42574 29-175 limits assumed): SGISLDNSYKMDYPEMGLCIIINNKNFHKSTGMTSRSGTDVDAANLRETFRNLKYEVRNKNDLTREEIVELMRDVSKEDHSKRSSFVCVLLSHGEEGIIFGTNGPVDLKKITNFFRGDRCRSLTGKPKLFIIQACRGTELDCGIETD
T1 sequence (P42574 176-277 limits assumed): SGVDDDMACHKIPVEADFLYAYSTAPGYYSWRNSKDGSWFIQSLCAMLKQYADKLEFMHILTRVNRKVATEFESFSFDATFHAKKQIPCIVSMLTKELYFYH
In short: (§2)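 Continuous fluorogenic inactivation assay with Ac-DEVD-AMAC at 100 μM final. Final enzyme concentrations were 1 nM caspase-3 and 5 nM caspase-7. Enzyme was added to substrate plus inhibitor, and fluorescence (ex 320/em 460) was read immediately. Progress curves were fit to F = -[v₀(1-exp(-kobst))/kobs-Fmax] to give kinact and Ki.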

caspase-6 = target: T2, caspase-6 (Homo sapiens, UniProt P55212); assay: Biochemical inhibition assay, kinact/Ki with AMAC substrate; conditions: for kinact/KI: read-out: kinact/Ki C6
T2 sequence (P55212 24-179 limits assumed): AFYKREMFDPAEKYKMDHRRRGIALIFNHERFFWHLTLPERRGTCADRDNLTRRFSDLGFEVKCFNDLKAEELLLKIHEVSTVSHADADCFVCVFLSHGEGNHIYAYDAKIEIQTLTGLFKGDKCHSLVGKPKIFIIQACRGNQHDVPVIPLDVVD
T2 sequence (P55212 194-293 limits assumed): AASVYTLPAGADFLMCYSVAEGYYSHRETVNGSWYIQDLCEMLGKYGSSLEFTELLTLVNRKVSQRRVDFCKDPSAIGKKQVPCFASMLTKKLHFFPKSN
In short: (§3)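 Caspase-8 (25 nM), caspase-9 (100 nM) and caspase-10 (20 nM) used Ac-IETD-AMAC; caspase-9 and caspase-10 buffers also had 0.7 M sodium citrate. Caspase-6 (25 nM) used Ac-VEID-AMAC. Fluorescence (ex 320/em 460) was read immediately, and progress curves were fit for kinact and Ki.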

caspase-7 = target: T3, caspase-7 (Homo sapiens, UniProt P55210); assay: Biochemical inhibition assay, kinact/Ki with AMAC substrate; conditions: for kinact/KI: read-out: kinact/Ki C7
T3 sequence (P55210 24-198 limits assumed): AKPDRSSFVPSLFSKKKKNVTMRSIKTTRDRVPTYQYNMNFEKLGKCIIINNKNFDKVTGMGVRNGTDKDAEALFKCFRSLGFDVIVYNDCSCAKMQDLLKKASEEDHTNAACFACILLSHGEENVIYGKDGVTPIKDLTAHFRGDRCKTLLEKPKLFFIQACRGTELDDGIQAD
T3 sequence (P55210 207-303 limits assumed): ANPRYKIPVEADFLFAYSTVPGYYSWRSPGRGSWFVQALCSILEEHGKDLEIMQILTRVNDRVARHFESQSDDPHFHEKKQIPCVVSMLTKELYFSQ
In short: as §2

caspase-8 = caspase-8 (Homo sapiens, UniProt Q14790); assay: Biochemical inhibition assay, kinact/Ki with AMAC substrate; conditions: for kinact/KI: read-out: kinact/Ki C8
Chain of caspase-8 (Q14790 217-374 limits assumed): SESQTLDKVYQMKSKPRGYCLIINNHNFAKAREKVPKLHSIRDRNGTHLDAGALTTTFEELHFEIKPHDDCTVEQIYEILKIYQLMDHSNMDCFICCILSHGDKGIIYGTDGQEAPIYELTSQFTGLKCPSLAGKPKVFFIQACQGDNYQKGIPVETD
Chain of caspase-8 (Q14790 385-479 limits assumed): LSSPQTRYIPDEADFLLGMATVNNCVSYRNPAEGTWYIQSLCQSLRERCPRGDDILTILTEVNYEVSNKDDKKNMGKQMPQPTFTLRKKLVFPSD
In short: as §3

caspase-9 = target: T4, caspase-9 (Homo sapiens, UniProt P55211); assay: as above; conditions: for kinact/KI: read-out: kinact/Ki C9
T4 sequence (P55211 1-315 limits assumed): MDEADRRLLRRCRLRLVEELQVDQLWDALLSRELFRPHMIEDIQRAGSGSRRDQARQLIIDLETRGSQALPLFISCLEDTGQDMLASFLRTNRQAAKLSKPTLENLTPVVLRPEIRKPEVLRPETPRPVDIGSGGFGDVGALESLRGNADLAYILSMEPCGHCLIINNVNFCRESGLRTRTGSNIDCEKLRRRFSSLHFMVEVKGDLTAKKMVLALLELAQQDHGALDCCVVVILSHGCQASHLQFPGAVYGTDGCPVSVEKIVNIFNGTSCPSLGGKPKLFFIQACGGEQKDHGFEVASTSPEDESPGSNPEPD
T4 sequence (P55211 331-416 limits assumed): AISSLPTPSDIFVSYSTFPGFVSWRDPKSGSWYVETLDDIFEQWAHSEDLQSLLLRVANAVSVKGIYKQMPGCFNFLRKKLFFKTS
In short: as §3

caspase-10 = target: T5, caspase-10 (Homo sapiens, UniProt Q92851); assay: as above; conditions: for kinact/KI: read-out: kinact/Ki C10
T5 sequence (Q92851 220-415 limits assumed): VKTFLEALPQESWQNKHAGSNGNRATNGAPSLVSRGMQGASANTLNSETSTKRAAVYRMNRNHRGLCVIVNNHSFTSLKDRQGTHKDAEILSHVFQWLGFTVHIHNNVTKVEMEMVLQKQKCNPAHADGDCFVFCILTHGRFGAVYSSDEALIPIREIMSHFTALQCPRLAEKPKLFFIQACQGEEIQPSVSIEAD
T5 sequence (Q92851 416-521 limits assumed): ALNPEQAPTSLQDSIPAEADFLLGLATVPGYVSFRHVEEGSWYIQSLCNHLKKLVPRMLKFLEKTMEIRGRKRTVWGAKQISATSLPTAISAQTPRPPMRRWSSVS
In short: as §3

caspase-3 [2] = target: T1, caspase-3; assay: Biochemical inhibition assay, kinact/Ki with Ac-DEVD-AMC substrate
In short: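 Ac-DEVD-AMC was 50 µM final and inhibitor 20 to 80 nM final. Reference inhibitor Ac-ATS010-KE was run alongside. kinact/Ki was derived as for the AMAC assay.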

caspase-3 [3] = target: T1, caspase-3; conditions: cited from earlier work
Jurkat cells = conditions: ref Solania et al. [2019]; cited from earlier work
HeLa cells = assay: Caspase activity assay with fluorogenic substrate Ac-DEVD-AMC in cell lysates; format: cell-based, human; conditions: HeLa cells treated with STS
In short: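 HeLa cells were seeded at 0.3×10^6 per well in supplemented DMEM at 37 °C, 5% CO₂. […] Cells were lysed in hypotonic PIPES/NP-40 buffer pH 7.4 on ice. Lysate (20 μg protein) was incubated with 50 μM Ac-DEVD-AMC in 100 μL caspase buffer for 1 h at 37 °C. AMC fluorescence (ex 360/em 460) was converted to pmol by free-AMC standard curve; mean of three.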

Compound	kinact/KI (caspase-3 [1]) [M⁻¹ s⁻¹]	kinact/KI (caspase-6) [M⁻¹ s⁻¹]	kinact/KI (caspase-7) [M⁻¹ s⁻¹]	kinact/KI (caspase-8) [M⁻¹ s⁻¹]	kinact/KI (caspase-9) [M⁻¹ s⁻¹]	kinact/KI (caspase-10) [M⁻¹ s⁻¹]	further results
conatumumab: apoptosis-inducing therapy (Amgen) given to tumour-bearing mice, compared with IgG1 isotype control							caspase activity, liberated AMC (COLO205 tumours): 15,119 ± 761 pmol liberated AMC; caspase activity, liberated AMC (HT29 tumours): 679 ± 63 pmol liberated AMC
Ac-3Pal-Asp-Phe(F5)-Phe-Asp-KE [Ac-ATS010-KE, reference compound]							kinact/Ki C3 (caspase-3 [1]; AMAC-substrates, N = 4): 1.7e+06 M⁻¹ s⁻¹; kinact/Ki C6 (caspase-6; AMAC-substrates, N = 4): 300 M⁻¹ s⁻¹; kinact/Ki C7 (caspase-7; AMAC-substrates, N = 4): 190000 M⁻¹ s⁻¹; kinact/Ki C8 (caspase-8; AMAC-substrates, N = 4): 25000 M⁻¹ s⁻¹; kinact/Ki C9 (caspase-9; AMAC-substrates, N = 4): 14000 M⁻¹ s⁻¹; kinact/Ki C10 (caspase-10; AMAC-substrates, N = 4): 1000 M⁻¹ s⁻¹; kinact/Ki caspase-3 (caspase-3 [2]): 46.48 ± 9.96 × 10^4.s^−1.M^−1; increase of kinact/Ki for caspase-3 over the DW3 sequence (caspase-3 [3]; ref Solania et al. [2019]): 154 fold; protection from MegaFasL-induced apoptosis (Jurkat cells): able to protect Jurkat cells from MegaFasL-induced apoptosis
Ac-3Pal-Asp-βhLeu-Phe-Asp-KE [Ac-DW3-KE]							efficiency in inactivation of caspase-3, less than Ac-DEVD-KE (caspase-3 [3]; ref Solania et al. [2019]): 500 times; selectivity for caspase-3 against caspase-7 (caspase-3 [3]; ref Vickers et al. [2013]): 120 fold; selectivity for caspase-3 against caspase-8 (caspase-3 [3]; ref Vickers et al. [2013]): 58 fold
CN[C@@H]1C[C@H]2O[C@@](C)([C@@H]1OC)n1c3ccccc3c3c4c(c5c6ccccc6n2c5c31)C(=O)NC4 [STS, staurosporine]							AMC liberation (caspase activity) (HeLa cells): 1598 ± 444 pmol AMC

Continued, in another order:

kinact/KI (caspase-3 [1]) [M⁻¹ s⁻¹]	kinact/KI (caspase-6) [M⁻¹ s⁻¹]	kinact/KI (caspase-7) [M⁻¹ s⁻¹]	kinact/KI (caspase-8) [M⁻¹ s⁻¹]	kinact/KI (caspase-9) [M⁻¹ s⁻¹]	kinact/KI (caspase-10) [M⁻¹ s⁻¹]	Compound	further results
863000	200	71400	7200	800	700	Cc1ccc(C(=O)OCC(=O)[C@H](CC(=O)O)NC(=O)[C@H](Cc2ccccc2)NC(=O)[C@H](Cc2c(F)c(F)c(F)c(F)c2F)NC(=O)[C@H](CC(=O)O)NC(=O)[C@H](Cc2cccnc2)NC(=O)CNC(=O)[C@H](CCC(=O)O)NC(=O)CNC(=O)Cn2cc(CCCF)nn2)s1 [Inhibitor 4, (3S,6S,9S,12S,15S,21S)-6-benzyl-12-(carboxymethyl)-21-(2-(2-(4-(3-fluoropropyl)-1H-1,2,3-triazol-1-yl)acetamido)acetamido)-3-(2-((5-methylthiophene-2-carbonyl)oxy)acetyl)-5,8,11,14,17,20-hexaoxo-9-((perfluorophenyl)methyl)-15-(pyridin-3-ylmethyl)-4,7,10,13,16,19-hexaazatetracosanedioic acid] (X1-GEG[3Pal]D[Phe(F5)]F-{AspCH2OCO(5-Me-thien-2-yl)})	
1.25e+06	300	106000	13500	1000	600	Cc1ccc(C(=O)OCC(=O)[C@H](CC(=O)O)NC(=O)[C@H](Cc2ccccc2)NC(=O)[C@H](Cc2c(F)c(F)c(F)c(F)c2F)NC(=O)[C@H](CC(=O)O)NC(=O)[C@H](Cc2cccnc2)NC(=O)CCOCCOCCOCCOCCn2cc(CCCF)nn2)s1 [Inhibitor 5, (17S,20S,23S,26S,29S)-26-benzyl-20-(carboxymethyl)-1-(4-(3-fluoropropyl)-1H-1,2,3-triazol-1-yl)-29-(2-((5-methylthiophene-2-carbonyl)oxy)acetyl)-15,18,21,24,27-pentaoxo-23-((perfluorophenyl)methyl)-17-(pyridin-3-ylmethyl)-3,6,9,12-tetraoxa-16,19,22,25,28-pentaazahentriacontan-31-oic acid] (X2-[3Pal]D[Phe(F5)]F-{AspCH2OCO(5-Me-thien-2-yl)})	
851000	200	108000	7700	900	900	Cc1ccc(C(=O)OCC(=O)[C@H](CC(=O)O)NC(=O)[C@H](Cc2ccccc2)NC(=O)[C@H](Cc2c(F)c(F)c(F)c(F)c2F)NC(=O)[C@H](CC(=O)O)NC(=O)[C@H](Cc2cccnc2)NC(=O)CCCCCNC(=O)Cn2cc(CCCF)nn2)s1 [Inhibitor 6, (11S,14S,17S,20S,23S)-20-benzyl-14-(carboxymethyl)-1-(4-(3-fluoropropyl)-1H-1,2,3-triazol-1-yl)-23-(2-((5-methylthiophene-2-carbonyl)oxy)acetyl)-2,9,12,15,18,21-hexaoxo-17-((perfluorophenyl)methyl)-11-(pyridin-3-ylmethyl)-3,10,13,16,19,22-hexaazapentacosan-25-oic acid] ({X1-Ahx}-[3Pal]D[Phe(F5)]F-{AspCH2OCO(5-Me-thien-2-yl)})	
